Consider 25 compounds from ChEMBL document CHEMBL4011636, “Utilization of an Active Site Mutant Receptor for the Identification of Potent and Selective Atypical 5-HT2C Receptor Agonists” (J Med Chem, 2017).

SMILES strings stand for the structures. pEC50: −log10 of the molar value. Where only a bound is given, the exact number is not on record here.

The target in data set [1] is T1, 5-hydroxytryptamine receptor 2B (Homo sapiens, UniProt P41595). Put plainly: Agonist activity at recombinant human 5-HT2B receptor expressed in HEK293E cells assessed as induction of intracellular Ca2+ levels after 90 secs by Fluo-4-dye based FLIPR assay. Format: cell-based, HEK293. In a few lines: (§1)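 HEK293E cells stably expressing human receptor (VNV isoform for 5-HT2C; ~400−795 fmol/mg protein), grown in DMEM with 10% dialyzed FBS and G418. Cells plated at 20 000/well in serum-free DMEM overnight at 37 °C, then loaded 1 h at room temperature with 5 μM Fluo-4 in HBSS/25 mM HEPES. Eleven compound concentrations added on FLIPR, Ca2+ signal read for 90 s. EC50 from a four-parameter logistic fit, at least triplicate.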
T1 sequence (P41595 whole entry, canonical isoform): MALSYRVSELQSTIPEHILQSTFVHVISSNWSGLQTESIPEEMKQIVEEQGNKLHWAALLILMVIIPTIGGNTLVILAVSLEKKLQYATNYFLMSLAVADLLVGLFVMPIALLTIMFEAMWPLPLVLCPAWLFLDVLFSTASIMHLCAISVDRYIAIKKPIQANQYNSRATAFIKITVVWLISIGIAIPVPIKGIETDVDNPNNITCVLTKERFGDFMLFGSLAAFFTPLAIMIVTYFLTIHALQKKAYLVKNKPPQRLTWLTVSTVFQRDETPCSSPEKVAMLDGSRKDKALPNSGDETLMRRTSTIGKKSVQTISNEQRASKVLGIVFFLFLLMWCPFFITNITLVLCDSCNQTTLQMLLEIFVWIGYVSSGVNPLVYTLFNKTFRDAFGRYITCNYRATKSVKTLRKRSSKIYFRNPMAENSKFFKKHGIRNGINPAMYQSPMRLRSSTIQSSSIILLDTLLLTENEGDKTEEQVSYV

A short description of data set [2]: Metabolic stability in human liver microsomes assessed as parent compound remaining at […] after 10 mins. The settings on record: read-out: Stability. The data set is classed as ADME, microsome.
In data set [3] the target is T2, 5-hydroxytryptamine receptor 2C (Homo sapiens) (UniProt P28335).
T2 sequence (whole entry): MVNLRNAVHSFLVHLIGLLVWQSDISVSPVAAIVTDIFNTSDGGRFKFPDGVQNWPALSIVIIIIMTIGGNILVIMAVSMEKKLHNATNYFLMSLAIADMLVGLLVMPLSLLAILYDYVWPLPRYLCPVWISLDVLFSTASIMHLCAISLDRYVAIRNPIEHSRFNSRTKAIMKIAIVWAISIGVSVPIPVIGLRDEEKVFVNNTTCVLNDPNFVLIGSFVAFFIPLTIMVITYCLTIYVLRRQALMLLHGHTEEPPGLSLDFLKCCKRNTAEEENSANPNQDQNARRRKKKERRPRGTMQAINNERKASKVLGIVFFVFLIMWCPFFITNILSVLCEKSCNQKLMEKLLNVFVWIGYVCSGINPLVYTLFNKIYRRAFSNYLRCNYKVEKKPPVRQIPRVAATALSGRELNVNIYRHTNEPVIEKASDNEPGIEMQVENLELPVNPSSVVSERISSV
Put plainly: Intrinsic activity at recombinant human 5-HT2C receptor expressed in HEK293E cells assessed as induction of intracellular Ca2+ levels after 90 secs by Fluo-4-dye based FLIPR assay relative to serotonin. Format: functional, cell-based. The settings on record: HEK293. In a few lines: (§2)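 FLIPR Fluo-4 Ca2+ assay in HEK293E cells stably expressing the human receptor (VNV isoform for 5-HT2C), eleven-point concentration series, 90 s read. Response normalized to 3 μM serotonin on the same plate (defined as IA = 1). Intrinsic activity taken from a four-parameter logistic fit.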

Data set [4] is described as follows: Metabolic stability in rat liver microsomes assessed as parent compound remaining at […] after 10 mins. The data set is classed as ADME, microsome. Particulars: read-out: Stability. In general terms: Liver microsomes are vesicles of endoplasmic reticulum, rich in cytochrome P450 enzymes.
The target of data set [5] is T3, 5-hydroxytryptamine receptor 2C (Homo sapiens, UniProt P28335).
T3 sequence (P28335 whole entry): T2 sequence (whole entry)
As to the kind of experiment: Agonist activity at recombinant human 5-HT2C receptor expressed in HEK293E cells assessed as induction of intracellular Ca2+ levels after 90 secs by Fluo-4-dye based FLIPR assay. The data set is classed as functional, cell-based, HEK293. Put shortly: as §1

Data set [6] addresses 5-hydroxytryptamine receptor 2A (Homo sapiens, UniProt P28223). As to the kind of experiment: Agonist activity at recombinant human 5-HT2A receptor expressed in HEK293E cells assessed as induction of intracellular Ca2+ levels after 90 secs by Fluo-4-dye based FLIPR assay. Format: cell-based, HEK293. Put shortly: as §1
Data set [7] is described as follows: Agonist activity at recombinant human 5-HT2C receptor D134A mutant expressed in HEK293E cells assessed as induction of intracellular Ca2+ levels after 90 secs by Fluo-4-dye based FLIPR assay. Format: cell-based. Particulars: HEK293.
The target of data set [8] is T1, 5-hydroxytryptamine receptor 2B. As to the kind of experiment: Intrinsic activity at recombinant human 5-HT2B receptor expressed in HEK293E cells assessed as induction of intracellular Ca2+ levels after 90 secs by Fluo-4-dye based FLIPR assay relative to serotonin. The data set is classed as functional, cell-based. The settings on record: HEK293. Put shortly: as §2

Sequence of 5-hydroxytryptamine receptor 2A (P28223 whole entry): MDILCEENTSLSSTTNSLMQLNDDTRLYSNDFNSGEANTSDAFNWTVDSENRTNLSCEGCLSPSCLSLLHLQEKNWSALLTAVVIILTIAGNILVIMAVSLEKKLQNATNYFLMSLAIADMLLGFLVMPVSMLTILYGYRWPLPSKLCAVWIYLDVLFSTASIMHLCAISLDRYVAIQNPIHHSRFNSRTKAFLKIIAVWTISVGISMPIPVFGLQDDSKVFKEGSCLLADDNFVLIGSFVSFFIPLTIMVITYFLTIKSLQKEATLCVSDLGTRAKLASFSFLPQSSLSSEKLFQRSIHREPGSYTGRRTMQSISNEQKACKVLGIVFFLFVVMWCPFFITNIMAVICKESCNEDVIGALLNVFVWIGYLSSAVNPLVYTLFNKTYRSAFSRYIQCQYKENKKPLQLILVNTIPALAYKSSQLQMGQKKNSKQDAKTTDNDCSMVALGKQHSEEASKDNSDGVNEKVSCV

Take `Cc1cn(-c2cccc3ccccc23)cc1C(=O)N1CCC(CO)CC1`: the results for the pEC50 in data set [1], in data set [5] and in data set [6] were < 5.00, 6.36 to 6.43 and < 5.00, respectively. Besides, the remaining at 10 min worked out at 67% in data set [2] and 18% in data set [4]. Also, the Intrinsic activity in data set [3] is 0.7.

For `Cc1sc(-c2cccc3ccccc23)cc1C(=O)N1CCC(CO)CC1`, the pEC50 (usually the negative decadic logarithm of the EC50, by convention in mol/L) in data set [1] is < 5.00; in data set [5], 6.92 to 7.33; in data set [6] it was < 5.00. For the same compound, the remaining at 10 min is 66% in data set [2] and 23% in data set [4]. Also, in data set [3], the Intrinsic activity worked out at 0.8.

Turning to `Cc1nc(-c2cccc3ccccc23)sc1C(=O)N(C)CCO`, the pEC50 in data set [1] is < 5.00; in data set [5], 7.30 to 7.52; in data set [6], < 5.00. Besides, the values for the remaining at 10 min in data set [2] and in data set [4] were 67% and 22%, respectively. Moreover, in data set [3], the Intrinsic activity turned out to be 0.9.

Turning to `Cc1nc(-c2cccc3ccccc23)oc1C(=O)N1CCC(CO)CC1`, the results for the pEC50 in data set [1], in data set [5] and in data set [6] were < 5.00, 6.85 to 7.20 and < 5.00, respectively. The remaining at 10 min in data set [2] was 33%; in data set [4] it was 24%. The Intrinsic activity in data set [3] is 0.9.

For `Cc1nn(-c2cccc3ccccc23)nc1C(=O)N1CCC(CO)CC1`, the pEC50 is < 5.00 in data set [1], 6.41 to 6.48 in data set [5] and < 5.00 in data set [6]. Moreover, the values for the remaining at 10 min in data set [2] and in data set [4] were 58% and 24%, respectively. In addition, the Intrinsic activity in data set [3] was 1.

As for `Cc1nc(-c2cccc3ccccc23)sc1C(=O)N1CCOCC1`, the pEC50 is < 5.00 in data set [1], 6.94 to 7.02 in data set [5] and < 5.00 in data set [6]. The remaining at 10 min is 50% in data set [2] and 6% in data set [4]. For the same compound, the Intrinsic activity in data set [3] was 0.8.

For the compound `Cn1cc(-c2cccc3ccccc23)cc1C(=O)N1CCC(CO)CC1`, the pEC50 is < 5.00 in data set [1], 7.35 to 7.39 in data set [5] and < 5.00 in data set [6]. Further, the remaining at 10 min is 76% in data set [2] and 57% in data set [4]. For the same compound, in data set [3], the Intrinsic activity stood at 1.

On to `Cc1nc(-c2cccc3ccccc23)sc1C(=O)N(C)Cc1cccnc1`, for which the pEC50 in data set [1] is < 5.00; in data set [5], 7.82 to 7.92; in data set [6], < 5.00. Also, the remaining at 10 min in data set [2] is 5%; in data set [4], 4%. Further, the Intrinsic activity in data set [3] turned out to be 0.8.

Take `Cc1cc(-c2cccc3ccccc23)sc1C(=O)N1CCC(CO)CC1`: the pEC50 in data set [1] was < 5.00; in data set [5], 7.70; in data set [6], < 5.30. Also, the remaining at 10 min in data set [2] was 87%; in data set [4] it was 20%. Further, the Intrinsic activity in data set [3] came out at 1.

Regarding `Cc1nc(-c2cccc3ccccc23)sc1C(=O)N1CCN(C)CC1`, the negative logarithm of the EC50 (pEC50) in data set [7] is 6.89; in data set [1] it was < 5.00; in data set [5], 6.91 to 7.37; in data set [6] it was < 5.00. In data set [3], the Intrinsic activity came to 0.8.

As to `Cc1nn(-c2cccc3ccccc23)cc1C(=O)N1CCC(CO)CC1`, the pEC50 was < 5.00 in data set [1], 7.80 in data set [5] and < 5.00 in data set [6]. The remaining at 10 min in data set [2] was 88%; in data set [4] it was 51%. Moreover, the Intrinsic activity in data set [3] is 1.

Consider `Cc1nc(-c2cccc3ccccc23)sc1C(=O)N1CCCC(O)CC1` (stereo not drawn), for which the figures for the pEC50 in data set [1], in data set [5] and in data set [6] were < 5.00, 7.60 to 7.77 and < 5.00, respectively. Further, the remaining at 10 min in data set [2] amounted to 50%; in data set [4], 8%. The Intrinsic activity in data set [3] was 0.9.

On to `O=C(c1csc(-c2cccc(Cl)c2Cl)n1)N1CCOCC1`, for which the pEC50 in data set [7] is 8.70; in data set [1], < 5.00; in data set [5] it was 6.89 to 6.92; in data set [6], < 5.00. The Intrinsic activity in data set [3] stood at 0.8.

Turning to `Cc1nc(-c2cccc3ccccc23)sc1C(=O)N(C)CCc1cccnc1`, the pEC50 is < 5.00 in data set [1], 7.41 to 7.42 in data set [5] and < 5.00 in data set [6]. The results for the remaining at 10 min in data set [2] and in data set [4] were < 1% and 1%, respectively. Besides, in data set [3], the Intrinsic activity was 0.7.

Take `COCCN(C)C(=O)c1sc(-c2cccc3ccccc23)nc1C`: the pEC50 in data set [1] is < 5.00; in data set [5], 7.85; in data set [6], < 5.00. Besides, the remaining at 10 min in data set [2] is 28%; in data set [4], 7%. Moreover, the Intrinsic activity in data set [3] came to 0.9.

Regarding `Cc1nc(-c2cccc3ccccc23)sc1C(=O)N1CCc2[nH]cnc2C1`, the pEC50 in data set [1] is < 5.00; in data set [5] it was 7.17; in data set [6], < 5.00. Besides, the remaining at 10 min in data set [2] stood at 70%; in data set [4], 15%. Further, the Intrinsic activity in data set [3] was 1.

With `Cc1nc(-c2cccc3ccccc23)sc1C(=O)N1CCCCC1`, the negative-log EC50 (pEC50) in data set [1] is < 5.00; in data set [5], 7.62; in data set [6] it was < 5.00. Also, the remaining at 10 min in data set [2] stood at 24%; in data set [4], 1%. In data set [3], the Intrinsic activity was 1.

`Cn1nc(-c2cccc3ccccc23)cc1-c1cccnn1`: the pEC50 was < 5.00 in data set [1], 7.40 to 7.60 in data set [5] and < 5.30 in data set [6]. For the same compound, the remaining at 10 min in data set [2] amounted to 12%. Moreover, the Intrinsic activity in data set [3] turned out to be 1.2.

`CCn1nc(-c2cccc3ccncc23)cc1-c1cccnn1`: the negative logarithm of the EC50 (pEC50) in data set [1] is < 5.00; in data set [5], 7.37 to 7.89; in data set [6] it was < 5.00. Further, the remaining at 10 min in data set [2] amounted to 16%. Moreover, the Intrinsic activity in data set [3] turned out to be 0.7.

Consider `Cc1nc(-c2cccc3ccccc23)sc1C(=O)N(CCO)C(C)C`, for which the pEC50 in data set [1], in data set [5] and in data set [6] was < 5.00 throughout. Also, the remaining at 10 min in data set [2] was found to be 28%; in data set [4], 7%.

Regarding `Cc1oc(-c2cccc3ccccc23)nc1C(=O)N1CCC(CO)CC1`, the negative logarithm of the EC50 (pEC50) in data set [1] is < 5.00; in data set [5] it was 6.24 to 6.42; in data set [6] it was < 5.00. In addition, the remaining at 10 min turned out to be 62% in data set [2] and 16% in data set [4]. Besides, in data set [3], the Intrinsic activity was determined as 1.

Turning to `CCn1nc(-c2cccc3ccccc23)cc1-c1ncnn1C`, the pEC50 is < 5.00 in data set [1], 6.21 to 6.72 in data set [5] and < 5.00 in data set [6]. In addition, the remaining at 10 min in data set [2] is 4%. Moreover, in data set [3], the Intrinsic activity is 0.7.

As for `Cc1nc(-c2cccc3ccccc23)sc1C(=O)N1CCC(O)CC1`, the pEC50 in data set [1] is < 5.00; in data set [5] it was 7.33; in data set [6], < 5.00. For the same compound, the results for the remaining at 10 min in data set [2] and in data set [4] were 84% and 34%, respectively. The Intrinsic activity in data set [3] was 0.9.

With `CCn1nc(-c2cccc3cccnc23)cc1-c1cccnn1`, the figures for the Intrinsic activity in data set [8] and in data set [3] were 0.2 and 1, respectively. In addition, the pEC50 in data set [1] is 8.22 to 8.52; in data set [5], 8.70; in data set [6], 6.82. Further, the remaining at 10 min in data set [2] came to 8%.

Regarding `CCn1nc(-c2cccc3ccccc23)cc1-c1nccn1C`, the pEC50 was < 5.00 in data set [1], 7.43 to 7.57 in data set [5] and < 5.00 in data set [6]. Also, in data set [2], the remaining at 10 min is 5%. The Intrinsic activity in data set [3] came to 0.8.
